Results collected from several papers.
Compare with care: the assays were run in different laboratories.
Matrix: plasma

| Structure (SMILES) | system | setting | measurement | value |
| --- | --- | --- | --- | --- |
| COc1ccc(F)cc1C(=O)NCc1ccc(-c2nn([C@@H](C)C(F)(F)F)c(N)c2C(N)=O)cc1 | human | oral, 200 mg, single dose, fasted, healthy volunteers | AUC(0-inf) | 85100 ng·h/mL |
| C=CC(=O)NC1CCN(c2ncc3ncnc(Nc4ccc(Oc5ccc6c(c5)ncn6C)c(C)c4)c3n2)CC1 | male human | oral, 60 mg, single dose, healthy volunteers | AUC(0-inf) | 14.2 µM·h |
| O=C(COc1ccc(Cl)cc1)NC12CC(c3nnc([C@H]4C[C@@H](OC(F)(F)F)C4)o3)(C1)C2 | human | oral, 145 mg, multiple doses, once daily, steady state, healthy volunteers | AUC | 141 µM·h |
| OC[C@H]1O[C@@H](c2cc(Cc3ccc(C4CC4)cc3)c(Cl)c3c2CCO3)[C@H](O)[C@@H](O)[C@@H]1O | human | oral, 0.3 mg, single dose, fasted | AUC(0-inf) | 33.3 ng·h/mL |
| COc1ccc(-c2c(Nc3ccccn3)[nH]c3c(C4=CCCCC4)c(-c4ccccc4)nn3c2=O)cc1 | human | oral, 200 mg once daily, multiple doses, steady state, patients | AUC(0-t) | 108000 ng·h/mL |
| COc1ccc2c(c1)CN(C(=O)CCN1CCC(Cc3ccccc3)CC1)CC[S@@+]2[O-] | male human | intravenous, 0.6 mg/kg, healthy volunteers | AUC(0-inf) | 3240 ng·h/mL |
| CC(C)n1c(C2CCNCC2)nc2c([N+](=O)[O-])c(Br)c(Br)cc21 | human | oral, 75 mg, patients | AUC(0-t) | 288 ng·h/mL |
| CC(=O)N(C)[C@H]1CCN(C(=O)c2cnc3c(c2)C[C@](C)(c2ccc(F)cc2)N3)C1 | male human | oral, 30 mg, multiple doses, once daily | AUC(0-inf) | 3.99 µM·h |
| CC(C)c1nc(N(C)S(C)(=O)=O)nc(-c2ccc(F)cc2)c1/C=C/[C@@H](O)C[C@@H](O)CC(=O)O | human | oral, 10 mg | AUC | 60.3 ng·h/mL |
